Data on seven molecules can be found in PubChem BioAssay.

Active and inactive are the calls of the source.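 Rule for the calls, unless noted: active = NADPH fluorescence slope more negative than the mean of all samples by about 3 SD, 99.7% confidence; inactive = the rest.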

Assay [1] is described as follows: inhibitors of TNFa-induced NFkB p65 translocation, primary screen, imaging, HUVEC, MLSMR starter and 10KST1 sets (AID 438;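 active = inhibition above 20% together with a positive visual image hit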;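 note: compound added about 3h40 before a 20 min TNFalpha stimulation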;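 for inhibition: signal is the nuclear over cytoplasmic p65 intensity ratio per well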). The following applies: HUVEC TNFa-induced p65 nuclear translocation; cell count: measured here: nuclei count (cytotoxicity indicator), at 2.08 µM; inhibition: at 2 µM, stronger effect = higher value, 0% TNFa-plus-vehicle, 100% no-TNFa wells.
Assay [2] can be described thus: inhibitors of E-selectin induction by TNFa, primary screen, imaging, HUVEC, immunofluorescence, MLSMR starter and 10KST1 sets (AID 487;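 active = visually confirmed hit in the image check and inhibition above 20%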;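 for inhibition: signal is fraction of cell area covered by stained E-selectin grains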;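 for nuclei count: 100% = median nuclei count of all wells on the same plate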). Particulars: HUVEC TNFalpha-induced E-selectin immunofluorescence imaging, at 2 µM; inhibition: stronger effect = higher value; nuclei count: measured here: cell number, toxicity.
A short description of assay [3]: DUSP6 inhibitors restoring Erk phosphorylation by chemical complementation, primary imaging in DUSP6-transfected HeLa (AID 609;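 active = compounds giving at least 50% inhibition in the cell-based MKP-3 phosphatase rescue imaging test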;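 for inhibition: phospho-Erk level distribution per well compared with pooled transfected vehicle control wells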). The following applies: HeLa MKP-3 transfected, phospho-Erk imaging KS statistic, at 10 µM, cells stimulated with TPA for 15 min.
In assay [4] the target is Dual specificity protein phosphatase 6 (Homo sapiens) (UniProt Q16828). Described as above. Particulars: HeLa MKP-3 transfected, phospho-Erk imaging KS statistic; at 10 µM; stronger effect = higher value; cells stimulated with TPA for 15 min.
Dual specificity protein phosphatase 6 (Homo sapiens), sequence (Q16828 whole entry, looked up): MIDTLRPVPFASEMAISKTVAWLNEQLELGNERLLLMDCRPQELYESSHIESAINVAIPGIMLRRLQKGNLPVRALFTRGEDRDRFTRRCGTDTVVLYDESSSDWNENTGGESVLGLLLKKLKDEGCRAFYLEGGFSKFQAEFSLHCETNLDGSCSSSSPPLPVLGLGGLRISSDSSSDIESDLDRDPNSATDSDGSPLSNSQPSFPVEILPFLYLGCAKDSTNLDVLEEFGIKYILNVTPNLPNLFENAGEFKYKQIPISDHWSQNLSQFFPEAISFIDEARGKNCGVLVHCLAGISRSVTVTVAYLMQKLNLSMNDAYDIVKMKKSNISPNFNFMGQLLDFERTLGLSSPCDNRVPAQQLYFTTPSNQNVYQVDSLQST
In assay [5] the target is Voltage-gated potassium channel subunit beta-2 (Rattus norvegicus) (UniProt P62483). In words: KvBeta enzyme negative modulators, primary screen, biochemical, NADPH fluorescence (AID 622;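 active = fluorescence slope higher than the sample average by over 3 SD, cut at about -0.22 in these data, passing the limit was not always enough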;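 note: slope of raw intensity against log time taken from 70 to 1610 s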). Particulars: recombinant KvBeta, 4-cyanobenzaldehyde reduction, at 10 µM, stronger effect = higher value.
Voltage-gated potassium channel subunit beta-2 (Rattus norvegicus), sequence (P62483 whole entry, looked up): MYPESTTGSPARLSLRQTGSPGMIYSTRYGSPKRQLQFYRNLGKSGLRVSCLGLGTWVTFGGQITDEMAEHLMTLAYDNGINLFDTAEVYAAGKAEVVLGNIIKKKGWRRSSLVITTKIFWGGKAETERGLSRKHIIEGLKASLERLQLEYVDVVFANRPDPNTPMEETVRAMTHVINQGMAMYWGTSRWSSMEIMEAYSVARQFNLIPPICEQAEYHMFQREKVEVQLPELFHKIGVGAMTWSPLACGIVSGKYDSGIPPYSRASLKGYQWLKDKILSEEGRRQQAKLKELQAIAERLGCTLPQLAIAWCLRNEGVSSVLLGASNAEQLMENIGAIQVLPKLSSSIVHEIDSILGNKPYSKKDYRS
For assay [6] the target is unchanged. The assay can be described thus: KvBeta positive modulators, primary screen, biochemical, NADPH fluorescence (AID 623).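 Note: fluorescence intensity change per second fitted from 20 to 320 s.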 The following applies: Recombinant KvBeta, NADPH fluorescence decrease slope, 10 min; at 10 µM; stronger effect = lower value.
Assay [7] addresses Alpha-2C adrenergic receptor (Homo sapiens) (UniProt P18825). In words: modulators of alpha2C/GIRK thallium flux, primary screen, cell-based, HEK293 alpha2C/GIRK1/2 (AID 624;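 active = fluorescence slope after compound addition differing from the mean of all screened samples at 99.7% confidence, in either direction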;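 note: slope of fluorescence ratio to pre-addition baseline per second over 15 to 24 s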). Particulars: thallium flux BTC fluorescence, at 10 µM, actives lie on both sides.
Assay [8] can be described thus: inhibitors of larval lipid processing in zebrafish, primary screen, whole organism, PED6 fluorescence, gall bladder and intestine (AID 686;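 active = a full or partial loss of lipid-probe fluorescence in the fish gall bladder, intestine or both, judged by eye; inactive = no fluorescence loss, or compound toxic to the fish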;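 note: larvae 5 to 7 days old with five fish per well; signal comes from phospholipase A2 cleavage of quenched PED6 carried via bile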). Particulars: Zebrafish larvae PED6 lipid processing, fluorescence scoring; screened at 20 µM (by protocol). The procedure, abridged: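 System: live zebrafish larvae aged 5-7 days, whole organism; measure: graded gall bladder and intestinal fluorescence inhibition per well; incubation: overnight exposure; reagent: ingested quenched lipid PED6 at 100 nM; signal: By-eye fluorescence microscopy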

A short description of assay [9]: inhibitors of Chlamydomonas gravitaxis, primary screen, whole organism, Chlamydomonas reinhardtii, WT vs cilia-less mutant, absorbance, 96-well (AID 463189;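 active = inhibition at or above 50% relative to wild type and mutant plate controls; inactive = inhibition below 50%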;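 note: 0% = wild type cc124 cells in DMSO and 100% = ciliumless bld1 mutant cells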). The following applies: OD600 absorbance, 2 days, at 10 µM, stronger effect = higher value.
[10] abbreviates: measured here: cell density z-score.
Where [11] appears, read: measured here: nuclear c-Myc green intensity z-score.
[12] abbreviates: measured here: nuclear pErk red intensity z-score, stronger effect = higher value.

Alpha-2C adrenergic receptor (Homo sapiens), sequence (P18825 whole entry, looked up): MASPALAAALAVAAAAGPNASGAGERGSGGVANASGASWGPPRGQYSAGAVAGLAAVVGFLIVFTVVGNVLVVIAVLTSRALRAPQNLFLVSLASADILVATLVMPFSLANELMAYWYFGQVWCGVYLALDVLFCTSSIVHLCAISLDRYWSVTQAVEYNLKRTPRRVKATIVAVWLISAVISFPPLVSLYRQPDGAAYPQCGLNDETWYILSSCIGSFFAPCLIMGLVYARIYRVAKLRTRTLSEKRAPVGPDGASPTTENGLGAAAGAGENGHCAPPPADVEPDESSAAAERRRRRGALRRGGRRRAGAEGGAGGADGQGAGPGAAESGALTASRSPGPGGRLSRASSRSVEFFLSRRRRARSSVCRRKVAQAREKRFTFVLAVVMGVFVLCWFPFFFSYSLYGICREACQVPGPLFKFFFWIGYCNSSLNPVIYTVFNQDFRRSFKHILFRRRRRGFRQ

In the case of `CCCOc1ccc(N2C(=O)CC(N(CCC)C(=O)CCC(=O)O)C2=O)cc1` (stereo unspecified), the cell count in assay [1] amounted to 468. For the same molecule, the inhibition (usually the change of the read-out against control, counted positive when it falls) in [1] is -11.6% (inactive); in assay [2] it was -161% (inactive); in assay [4], 7.7% (inactive); in [9] it was 11.3% (inactive). The nuclei count in [2] amounted to 204%. In addition, the values for the z-score in [3] (setting [10]), in assay [3] (setting [11]) and in [3] (setting [12]) were -1.24, -0.331 and -0.093, respectively. Also, in [5], the fluorescence slope is -0.384 (inactive). In addition, in [6], the NADPH fluorescence slope was -9.2e-06 (inactive). Further, the slope in assay [7] is 0.00456 (inactive). Further, in assay [8], the outcome was “inactive; toxic”.

In the case of `Cn1c(=O)c2c(nc(NCc3ccc4c(c3)OCO4)n2Cc2ccc(F)cc2)n(C)c1=O`, the cell count in assay [1] is 600. In addition, the inhibition is 3.1% (inactive) in assay [1], -39.4% (inactive) in assay [2], -2.91% (inactive) in [4] and 2.97% (inactive) in [9]. This molecule also yielded a nuclei count in assay [2] of 152%. Further, the z-score is -0.468 in [3] (setting [10]), -0.0841 in [3] (setting [11]) and -0.555 in [3] (setting [12]). In addition, the fluorescence slope in assay [5] was -0.511 (inactive). In assay [6], the NADPH fluorescence slope was -8.9e-05 (inactive). Also, the slope in [7] is 0.00456 (inactive). For the same molecule, the call in assay [8] was inactive.

Turning to `Cc1cc(C)nc(N(C#N)S(=O)(=O)c2ccccc2Cl)n1`, in assay [1], the cell count was determined as 352. In addition, the inhibition in assay [1] is -11.5% (inactive); in assay [2], -228% (inactive); in [4], -2.07% (inactive); in [9], -0.932% (inactive). Moreover, in assay [2], the nuclei count amounted to 115%. The z-score in assay [3] (setting [10]) is -0.515; in assay [3] (setting [11]), -1.54; in [3] (setting [12]), -0.959. In addition, the fluorescence slope in assay [5] is -0.406 (inactive). Moreover, in [6], the NADPH fluorescence slope was -3.7e-06 (inactive). Moreover, the slope in assay [7] is 0.0071 (inactive). Moreover, the result in assay [8] was inactive.

As to `O=C(O)CC(C(=O)OCC1CCCO1)N1CCOCC1` (stereo unspecified), in [1], the cell count stood at 526. In addition, the inhibition in [1] was -5.8% (inactive); in [2] it was -141% (inactive); in [4], 10.5% (inactive); in assay [9], -1.05% (inactive). This molecule also had a nuclei count in assay [2] of 145%. Also, the values for the z-score in [3] (setting [10]), in assay [3] (setting [11]) and in assay [3] (setting [12]) were 0.582, -0.928 and -1.26, respectively. In addition, the fluorescence slope in [5] is -0.518 (inactive). For the same molecule, the NADPH fluorescence slope in assay [6] is -4.1e-05 (inactive). In [7], the slope is 0.00538 (inactive). In addition, in assay [8], the outcome was inactive.

`CCOC(=O)C1=C(C(C)=O)C(c2cccnc2)C(C#N)=C(N)O1` (stereo unspecified): the cell count in assay [1] is 548. Besides, the inhibition in assay [1] was -5.1% (inactive); in [2], -109% (inactive); in [4], 6.04% (inactive); in [9], 12.1% (inactive). In [2], this molecule displayed a nuclei count of 228%. Moreover, the z-score was 0.844 in assay [3] (setting [10]), -1.11 in [3] (setting [11]) and -0.0919 in assay [3] (setting [12]). In addition, the fluorescence slope in assay [5] is -0.369 (inactive). Also, the NADPH fluorescence slope in assay [6] is -1e-05 (inactive). Further, in [7], the slope is 0.00521 (inactive). The molecule was called inactive in assay [8].

Turning to `COc1ccc(C(=O)CSC2=C(C#N)C3(CCCCC3)C(C#N)=C(N)N2)cc1`, the cell count in [1] stood at 705. For the same molecule, the inhibition in [1] is -13.2% (inactive); in assay [2], -25.4% (inactive); in assay [4], 2.71% (inactive); in assay [9], -3.04% (inactive). This molecule gave a nuclei count in assay [2] of 192%. The z-score in assay [3] (setting [10]) is -0.688; in [3] (setting [11]), 1.18; in assay [3] (setting [12]), 0.232. The fluorescence slope in assay [5] is -0.393 (inactive). In [6], the NADPH fluorescence slope was -3.2e-05 (inactive). Moreover, the slope in assay [7] is 0.00422 (inactive). Further, in assay [8], the molecule was called inactive.

In the case of `CNC(=O)C1CC(=O)N(Cc2ccccc2)C(=Nc2ccc(OC)cc2)S1` (stereo unspecified), in [1], the cell count was 491. Further, the inhibition in assay [1] is -5.2% (inactive); in assay [2], -228% (inactive); in assay [4] it was -14% (inactive); in assay [9] it was 1.87% (inactive). In assay [2], the nuclei count is 127%. Further, the z-score is -1.18 in [3] (setting [10]), -0.897 in [3] (setting [11]) and 1.34 in assay [3] (setting [12]). In addition, in assay [5], the fluorescence slope is -0.496 (inactive). In addition, in assay [6], the NADPH fluorescence slope was -4.1e-05 (inactive). In addition, the slope in assay [7] was 0.00456 (inactive). Also, the outcome in [8] was inactive.
